Published values from different studies.
Compare with care: the assays were run in different laboratories.
Target: Inhibitor of nuclear factor kappa-B kinase subunit epsilon (IKBKE, Homo sapiens, UniProt Q14164)
Sequence (Q14164 1-716, as in one of the studies): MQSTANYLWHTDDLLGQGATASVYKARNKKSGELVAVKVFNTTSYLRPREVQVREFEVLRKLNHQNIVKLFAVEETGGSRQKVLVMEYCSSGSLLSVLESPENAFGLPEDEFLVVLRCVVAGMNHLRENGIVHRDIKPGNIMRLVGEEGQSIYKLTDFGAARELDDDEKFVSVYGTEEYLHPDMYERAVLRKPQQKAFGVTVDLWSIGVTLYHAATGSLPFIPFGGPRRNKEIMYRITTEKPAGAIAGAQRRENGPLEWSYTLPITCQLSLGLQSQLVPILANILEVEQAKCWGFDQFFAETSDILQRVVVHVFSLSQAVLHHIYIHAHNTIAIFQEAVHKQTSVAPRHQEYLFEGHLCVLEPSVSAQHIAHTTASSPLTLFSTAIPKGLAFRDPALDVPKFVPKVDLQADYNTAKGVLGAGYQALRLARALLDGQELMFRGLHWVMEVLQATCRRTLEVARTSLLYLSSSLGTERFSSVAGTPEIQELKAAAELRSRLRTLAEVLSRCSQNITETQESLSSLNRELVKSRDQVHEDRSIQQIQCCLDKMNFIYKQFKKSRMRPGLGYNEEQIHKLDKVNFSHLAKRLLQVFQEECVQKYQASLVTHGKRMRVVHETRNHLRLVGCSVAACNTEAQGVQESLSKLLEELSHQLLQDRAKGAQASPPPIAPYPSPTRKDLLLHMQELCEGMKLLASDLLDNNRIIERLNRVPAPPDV

O=c1[nH]c2ccccc2n1C1CCN(Cc2ccc(-c3[nH]c4cc5ncnc5cc4nc3-c3ccccc3)cc2)CC1  remaining activity (enzyme activity; 0.5 µM): 91.9%
Cn1cc(-c2cc(F)cc(N3CCn4c(cc5c4CCCC5)C3=O)c2CO)cc(Nc2ccc(N3CCN(C4COC4)CC3)cn2)c1=O  inhibition (enzyme activity; inhibitor; 0.1 µM): 12%
Nc1ncc(-c2nc(N3CCOCC3)nc(N3CCOCC3)n2)c(C(F)F)n1  remaining binding (binding; competition with immobilised ligand; 10 µM): 99%
Cc1nn(C)cc1-c1nc2c(N3CCN(Cc4ccc(Cl)cc4)CC3)c(Cl)cnc2[nH]1  remaining binding (binding; competition with immobilised ligand; 1 µM): 100%
CC(C)(C)c1cc(C=C(C#N)C#N)cc(Br)c1O  remaining activity (enzyme activity; inhibitor; 0.5 µM): 86.8%
Cn1cncc1[C@@](O)(COc1ccc(C#N)cc1-c1ccc(OC(F)(F)F)cc1)c1ccc(C#N)cc1  remaining binding (cell-free assay; competition with immobilised ligand; 1 µM): 100%
COc1ncccc1-c1cnn2ccc(N3CCN(C(=O)OC(C)C)CC3)nc12  remaining binding (binding; competition with immobilised ligand; 1 µM): 69%
Cn1cc(-c2cccc(N3CCc4c(sc5c4CC(C)(C)C5)C3=O)c2CO)cc(Nc2ccncn2)c1=O  inhibition (enzyme activity; inhibitor; 1 µM): 9%
N#CC1(c2ccccn2)CCN(Cc2cc(C(=O)O)c(=O)n3ccccc23)CC1  remaining binding (cell-free assay; competition with immobilised ligand; 1 µM): 88%
